Reference: ChEMBL document CHEMBL4354863, “Discovery of Novel Allosteric Inhibitors of Deoxyhypusine Synthase” (J Med Chem, 2020)

molecular target: T1, Deoxyhypusine synthase (Homo sapiens, UniProt P49366); test: (§1) Inhibition of human N-terminal His6-tagged TEV protease site linked DHPS expressed in Escherichia coli BL21 (DE3) assessed as reduction in radiolabelled amino-butylidene incorporation in eIF5A using [3H]Spermidine trichloride as substrate after 90 to 120 mins in presence of eIF5A and 14 uM NAD+ by Topcount scintillation counting method
T1 sequence (P49366 whole entry): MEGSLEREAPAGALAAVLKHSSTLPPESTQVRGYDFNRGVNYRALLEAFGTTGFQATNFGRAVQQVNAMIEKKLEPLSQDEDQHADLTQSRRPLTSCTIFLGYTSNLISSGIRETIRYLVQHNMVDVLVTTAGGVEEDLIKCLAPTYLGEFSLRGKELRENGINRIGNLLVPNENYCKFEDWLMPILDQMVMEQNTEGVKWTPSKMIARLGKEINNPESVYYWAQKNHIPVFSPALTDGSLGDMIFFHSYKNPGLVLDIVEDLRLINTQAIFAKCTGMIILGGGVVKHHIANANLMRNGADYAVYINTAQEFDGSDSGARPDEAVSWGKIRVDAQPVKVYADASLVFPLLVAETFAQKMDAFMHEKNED
How it was run: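 Reaction run 120 min at room temperature, quenched with GC-7, and bound to streptavidin plates for 90–120 min. Plates washed and scintillation-counted. IC50 with 95% CI from nonlinear regression of percent inhibition.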

Structure (SMILES) | IC50
O=C(Nc1cccc2[nH]ccc12)c1ccc2ccccc2c1 | > 100 µM
CC(C)(C)c1ccc(S(=O)(=O)Nc2cccc3[nH]ccc23)cc1 | > 100 µM
O=C(Nc1cccc2[nH]ccc12)c1cc2ccccc2o1 | > 100 µM
NC(=O)c1ccc2cc(C(=O)Nc3cccc4[nH]ccc34)sc2c1 | 11 µM
CC(C)(C)c1ccc(NC(=O)c2cccc3[nH]ccc23)cc1 | 99 µM
CC(C)(C)c1ccc(C(=O)Nc2cccc3c2CCN3)cc1 | > 100 µM
CC(C)(C)c1ccc(C(=O)Nc2cccc3cn[nH]c23)cc1 | > 100 µM
O=C(Nc1cccc2[nH]ccc12)c1cc2cccc(Br)c2s1 | > 100 µM
O=C(Nc1cccc2[nH]ccc12)c1ccccc1 | > 100 µM
O=C(Nc1cccc2[nH]ccc12)c1cc2cc(Br)ccc2s1 | > 100 µM
CC(C)(C)c1ccc(NC(=O)Nc2cccc3[nH]ccc23)cc1 | > 100 µM
CC(C)(C)c1ccc(C(=O)Nc2cccc3[nH]ncc23)cc1 | 22 µM
CC(C)(C)c1ccc(C(=O)Nc2cccc3c2CC(=O)N3)cc1 | 42 µM

Now those with a lower IC50, led by results:

IC50 | Structure (SMILES)
0.14 µM | N=C(N)NCCCCCCCN
0.43 µM | N#Cc1ccc2cc(C(=O)Nc3cccc4[nH]ccc34)sc2c1
0.84 µM | CC(C)(C)c1ccc(C(=O)Nc2cccc3[nH]ccc23)cc1
0.12 µM | O=C(Nc1cccc2[nH]ccc12)c1cc2ccc(Cl)cc2s1
2.3 µM | O=C(Nc1cccc2[nH]ccc12)c1cc2ccccc2s1
0.092 µM | O=C(Nc1cccc2[nH]ccc12)c1cc2ccc(I)cc2s1
0.062 µM | O=C(Nc1cccc2[nH]ccc12)c1cc2ccc(Br)cc2s1
5.4 µM | CC(C)(C)c1ccc2cc(C(=O)Nc3cccc4[nH]ccc34)sc2c1

molecular target: T1, Deoxyhypusine synthase; test: as §1, with “Competitive inhibition” for “Inhibition”, “using 2 uM of” for “using”, “250” for “14”
How it was run: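 Human DHPS (His-tagged, tag removed with TEV, purified by Ni-affinity and size exclusion), 24 nM, with 1 µM eIF5A, 2 µM [³H]-spermidine (38.5 Ci/mmol) and 250 µM NAD⁺ (×18 Km). Reaction run 120 min at room temperature, stopped with GC-7, and captured on streptavidin plates for 90–120 min. Plates washed with PBS and counted by scintillation. IC50 from nonlinear regression of percent inhibition.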

Structure (SMILES) | IC50
N=C(N)NCCCCCCCN | 0.5 µM
CC(C)(C)c1ccc(C(=O)Nc2cccc3[nH]ccc23)cc1 | 38 µM
O=C(Nc1cccc2[nH]ccc12)c1cc2ccc(Br)cc2s1 | 56 µM

molecular target: T1, Deoxyhypusine synthase; test: as §1, with “Competitive inhibition” for “Inhibition”, “using 100 uM of” for “using”
How it was run: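 Human DHPS expressed in E. coli, Ni-affinity purified, His-tag removed by TEV protease, then size-exclusion purified; 24 nM enzyme. Run with 1 µM eIF5A, 14 µM NAD+, 100 µM [3H]-spermidine (high-spermidine condition), 1 mM DTT, 50 mM Tris-HCl pH 8.0, 120 min at room temperature. Stopped with GC-7, captured on streptavidin plates, PBS-washed, scintillation counted. IC50 from nonlinear regression, 95% CI.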

Structure (SMILES) | IC50
O=C(Nc1cccc2[nH]ccc12)c1cc2ccc(Br)cc2s1 | 6.9 µM
